This passage reports folding enthalpy and Tm results from the array DNA melting data of Ke et al. (doi:10.1101/2024.01.08.574731).

A short description of data set [1]: folding enthalpy; higher = less favourable; fluorescence melt of hairpins on a sequencing array, two-state fit. Conditions: sodium 0.088 M. An outline of the steps: (§1)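 Cy3 fluorescence of library hairpins on a sequenced MiSeq flow cell, with annealed Cy3 and quencher oligos, was imaged in 50 mM Na-HEPES pH 8.0, 25 mM NaCl in 2.5 °C steps up to 60 °C. Signals were normalised to pre-quench Cy3 and to control variants. Melting temperature and folding enthalpy came from bootstrapped two-state fits, inverse-variance combined over four replicates. Fitted temperatures were raised by 9.35 °C to match UV melts.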

Data set [2] in a line: melting temperature; fluorescence melt of hairpins on a sequencing array, two-state fit, raised by 9.35 °C to match UV melts. Conditions: sodium 0.088 M. An outline of the steps:
as §1

With GTCCCGCGAAAGCGTGAC (((.(((....))).))), the folding enthalpy in data set [1] was -23.9 kcal/mol. Moreover, the Tm in data set [2] is 52.9 °C.
The corresponding values for GTTCTGGGAAACTAGGAC ((.((.(....).)).)) are -9.14 kcal/mol and 28.8 °C.
Regarding GAGCTGGGAAACCAGTTC ((.((((....)))).)), the folding enthalpy in data set [1] was -24.4 kcal/mol. Further, the Tm in data set [2] worked out at 47.4 °C.
The corresponding values for GACGCGACGAAAGTCGTC (((..(((....)))))) are -8.11 kcal/mol and 35.5 °C.
As to GAGTGCGGAAACGCATTC ((.((((....)))).)), the folding enthalpy in data set [1] is -23.8 kcal/mol. Besides, the Tm in data set [2] was 51.9 °C.
Take GATCGGGCAGCCGATC ((((((....)))))): in data set [1], the folding enthalpy was -40.3 kcal/mol. Moreover, in data set [2], the Tm stood at 59.3 °C.
The corresponding values for GATCTGCGTCAGATC ((((((...)))))) are -29.4 kcal/mol and 49.6 °C.
Taken in the same sequence, the figures for GGTACAGGAAACTGTGTC (..((((....))))..) were -17.6 kcal/mol and 28.9 °C.
The corresponding values for GCAGTTGGAAACAATTGC (((.(((....))).))) are -31.2 kcal/mol and 46.9 °C.
Regarding GCCGTTGGAAACAGTGGC (((..((....))..))), the folding enthalpy in data set [1] was -14.4 kcal/mol. The Tm in data set [2] turned out to be 43.6 °C.
The corresponding values for GATCGTGGAAACGTGATC ((((..(....)..)))) are -17.1 kcal/mol and 37.3 °C.
GACACGCGAAAGCGGTC (((.(((....)))))): the folding enthalpy in data set [1] was -15.3 kcal/mol. In addition, the Tm in data set [2] is 56 °C.
Taken in the same sequence, the figures for GAGAAGGAAACTTCTC ((((((....)))))) were -23.3 kcal/mol and 48.3 °C.
Regarding GGCGGCGAAAGCCGTGCC ((((((....)))..))), in data set [1], the folding enthalpy was -10.1 kcal/mol. Besides, in data set [2], the Tm is 57.7 °C.
The corresponding values for GTGATTCCGAAAGGACAC (((..(((....)))))) are -15.3 kcal/mol and 31.1 °C.
The corresponding values for GAGTTCGGAAACGGACTC ((((.((....)).)))) are -43.1 kcal/mol and 52 °C.
The corresponding values for GTGAGAGAAATCTCAC ((((((....)))))) are -32.4 kcal/mol and 51.7 °C.
GTATTCGAAAGAAGTAC ((((((....))).))): the folding enthalpy in data set [1] was -8.84 kcal/mol. In addition, in data set [2], the Tm stood at 24.9 °C.
The corresponding values for GGGTTCGAAAGAAAGCCC ((((((....)))..))) are -16 kcal/mol and 36 °C.
Taken in the same sequence, the figures for GATCTAAGTTTAGATC ((((((....)))))) were -30 kcal/mol and 41.9 °C.
The corresponding values for GTCTCGCGAAAGCGTGAC (((.(((....))).))) are -28.6 kcal/mol and 60.7 °C.
In the case of GAGTCGGGAAACCGGCTC (((.(((....))).))), in data set [1], the folding enthalpy is -33.3 kcal/mol. In data set [2], the Tm is 61.1 °C.
Taken in the same sequence, the figures for GATAGTGGAAACACTATC (((((((....))))))) were -47.2 kcal/mol and 54.5 °C.
Take GTCGTACGAAAGTAAGAC (((.(((....))).))): in data set [1], the folding enthalpy was -33.2 kcal/mol. For the same sequence, in data set [2], the Tm stood at 52.1 °C.
The corresponding values for GGTCACGAAAGTGCACC ((((((....))).))) are -28.3 kcal/mol and 52.5 °C.
The corresponding values for GATCGTTTCACGATC ((((((...)))))) are -33.5 kcal/mol and 58.6 °C.
The corresponding values for GCGGACTTCCGC ((((....)))) are -23.2 kcal/mol and 57.4 °C.
As for GCTGGGCGAAAGCTCTGC ((.(.((....)).).)), in data set [1], the folding enthalpy is -22.3 kcal/mol. Further, the Tm in data set [2] is 53.1 °C.
The corresponding values for GATGGTGGAAACACCATC (((((((....))))))) are -39.4 kcal/mol and 65.1 °C.
The corresponding values for AAGTCGAAAGACTT (((((....))))) are -18.3 kcal/mol and 52.6 °C.
The corresponding values for GTATCGCGAAAGCGGTAC (((.(((....))).))) are -29.2 kcal/mol and 56.5 °C.
As for GCAATGCGAAAGCATGC (((.(((....)))))), the folding enthalpy in data set [1] is -22.9 kcal/mol. The Tm in data set [2] is 63 °C.
The corresponding values for GATCGTGGATACGATC ((((((....)))))) are -51.4 kcal/mol and 60.7 °C.
For GATCAAAGATTTGATC ((((((....)))))), in data set [1], the folding enthalpy was -31.8 kcal/mol. Further, the Tm in data set [2] came to 43.6 °C.
Taken in the same sequence, the figures for GCGTAGGAACGC ((((....)))) were -16.3 kcal/mol and 49.2 °C.
In the case of GTCGAGGCGAAAGCCGAC (((..(((....)))))), the folding enthalpy in data set [1] was -9.98 kcal/mol. Also, in data set [2], the Tm was 51 °C.
As for GATCAGATGGCTGATC ((((((....)))))), the folding enthalpy in data set [1] was -30.4 kcal/mol. In addition, the Tm in data set [2] came to 49.3 °C.
